The source of these data is ChEMBL document CHEMBL4834402, “Discovery of TAK-981, a First-in-Class Inhibitor of SUMO-Activating Enzyme for the Treatment of Cancer” (J Med Chem, 2021).

Assay [1] can be described thus: Inhibition of recombinant UAE (unknown origin) in presence of ATP at Km concentration by HTRF assay. Further details: species or system Homo sapiens.
For assay [2], the target named is T1, NEDD8 activating enzyme (Homo sapiens, UniProt Q8TBC4).
T1 sequence (Q8TBC4 whole entry): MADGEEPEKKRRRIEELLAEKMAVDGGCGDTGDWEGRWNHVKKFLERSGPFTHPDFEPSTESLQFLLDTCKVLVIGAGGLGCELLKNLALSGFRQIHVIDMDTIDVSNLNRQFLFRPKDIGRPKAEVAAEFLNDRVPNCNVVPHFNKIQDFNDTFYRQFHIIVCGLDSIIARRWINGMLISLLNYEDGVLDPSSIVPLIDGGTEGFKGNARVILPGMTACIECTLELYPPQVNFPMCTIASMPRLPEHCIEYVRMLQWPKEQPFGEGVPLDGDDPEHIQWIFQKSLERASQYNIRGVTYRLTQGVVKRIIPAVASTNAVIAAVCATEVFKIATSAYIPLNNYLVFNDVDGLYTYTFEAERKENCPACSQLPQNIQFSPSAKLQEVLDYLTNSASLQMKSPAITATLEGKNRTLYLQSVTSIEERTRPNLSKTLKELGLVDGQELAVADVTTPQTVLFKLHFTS
T1 sequence (Q13564 whole entry): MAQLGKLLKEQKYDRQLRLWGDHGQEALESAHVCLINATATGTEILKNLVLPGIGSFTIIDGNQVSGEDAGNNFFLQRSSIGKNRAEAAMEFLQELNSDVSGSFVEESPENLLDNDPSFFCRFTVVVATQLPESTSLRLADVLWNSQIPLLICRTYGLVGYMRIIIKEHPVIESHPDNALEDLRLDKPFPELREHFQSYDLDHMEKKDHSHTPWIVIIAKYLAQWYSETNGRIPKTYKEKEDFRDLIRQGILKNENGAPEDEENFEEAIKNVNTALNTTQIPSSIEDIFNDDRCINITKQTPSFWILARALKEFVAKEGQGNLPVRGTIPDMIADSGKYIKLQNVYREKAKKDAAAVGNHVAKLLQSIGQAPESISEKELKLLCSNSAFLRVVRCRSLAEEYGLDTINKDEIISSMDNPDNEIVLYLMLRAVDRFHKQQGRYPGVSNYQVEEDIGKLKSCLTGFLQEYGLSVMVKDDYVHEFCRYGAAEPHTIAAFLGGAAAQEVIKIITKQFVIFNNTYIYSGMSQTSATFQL
The assay is described as follows: Inhibition of recombinant NAE (unknown origin) in presence of ATP at Km concentration by HTRF assay. The class given is protein-complex assay. On the technique in general: Time-resolved FRET reads energy transfer from a long-lived donor to a nearby acceptor.

Assay [3] addresses T2, SUMO-activating enzyme (Homo sapiens, UniProt Q9UBT2). The assay is described as follows: Inhibition of recombinant SAE (unknown origin) assessed as reduction in transfer of SUMO1 to UBC9 using SUMO1 as a substrate in presence of ATP at Km concentration by HTRF assay. The assay is classed as protein-complex assay. In outline: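 HTRF transthiolation assay measuring transfer of SUMO1 to UBC9, the E2 for SAE.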

Assay [4] addresses T2, SUMO-activating enzyme. The assay is described as follows: Inhibition of SAE in human HCT116 cells assessed as reduction in redistribution of SUMO2/3 proteins from nucleus to cytosol incubated for 4 hrs by immunofluorescence assay. The assay is classed as cell-based, HCT-116. In outline: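 HCT-116 cells exposed to compound across a concentration range for 4 h, then stained with anti-SUMO2/3 monoclonal antibody. Automated imaging scored the nuclear (inner) to cytoplasmic (outer) SUMO2/3 ratio. IC50 taken from the dose response.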

Assay [5] deals with T2, SUMO-activating enzyme. The assay is described as follows: Inhibition of SAE in human HCT116 cells assessed as redistribution of SUMO2/3 proteins from nucleus to cytosol preincubated for 2 hrs followed by compound washout and measured immediately by immunofluorescence assay. The assay is classed as cell-based, HCT-116. In short, it runs like this: (§1)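 Washout format of the SUMO2/3 immunofluorescence assay in HCT116 cells. Cells were exposed to a range of concentrations for 2 h, then washed free of compound.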

In assay [6] the target is T2, SUMO-activating enzyme. As to the kind of experiment: Inhibition of SAE in human HCT116 cells assessed as redistribution of SUMO2/3 proteins from nucleus to cytosol preincubated for 2 hrs followed by compound washout and measured after 8 hrs by immunofluorescence assay. The assay is classed as cell-based, HCT-116. In outline:
as §1

T2 sequence (Q9UBE0 whole entry): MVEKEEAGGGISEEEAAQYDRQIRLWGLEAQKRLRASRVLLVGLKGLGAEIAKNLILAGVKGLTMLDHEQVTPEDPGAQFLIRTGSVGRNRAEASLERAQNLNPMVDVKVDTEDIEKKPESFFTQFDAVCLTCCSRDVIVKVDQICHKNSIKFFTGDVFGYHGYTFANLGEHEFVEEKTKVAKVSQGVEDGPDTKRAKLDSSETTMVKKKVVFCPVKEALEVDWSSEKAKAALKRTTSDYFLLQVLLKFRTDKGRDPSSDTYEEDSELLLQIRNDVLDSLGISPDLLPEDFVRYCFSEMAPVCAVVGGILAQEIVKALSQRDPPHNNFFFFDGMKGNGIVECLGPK
T2 sequence (Q9UBT2 whole entry): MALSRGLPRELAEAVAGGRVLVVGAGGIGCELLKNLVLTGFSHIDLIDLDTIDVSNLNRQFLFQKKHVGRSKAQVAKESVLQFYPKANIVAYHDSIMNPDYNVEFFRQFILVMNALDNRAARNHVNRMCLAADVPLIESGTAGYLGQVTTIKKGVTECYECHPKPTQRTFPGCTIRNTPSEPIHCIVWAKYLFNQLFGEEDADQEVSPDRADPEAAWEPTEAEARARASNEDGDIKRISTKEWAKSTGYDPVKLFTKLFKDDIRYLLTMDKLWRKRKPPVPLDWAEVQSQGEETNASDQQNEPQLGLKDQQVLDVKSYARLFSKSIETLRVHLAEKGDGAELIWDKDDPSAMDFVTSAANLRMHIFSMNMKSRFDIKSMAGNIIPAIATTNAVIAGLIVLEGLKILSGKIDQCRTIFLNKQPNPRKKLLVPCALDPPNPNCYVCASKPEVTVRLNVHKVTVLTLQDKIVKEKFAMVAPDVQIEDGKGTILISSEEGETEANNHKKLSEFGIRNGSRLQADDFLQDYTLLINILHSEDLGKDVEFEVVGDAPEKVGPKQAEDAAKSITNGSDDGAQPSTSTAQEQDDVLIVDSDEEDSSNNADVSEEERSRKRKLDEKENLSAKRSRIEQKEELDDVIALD

Regarding `Cc1sc(C(=O)c2cncnc2N[C@@H]2C[C@H](COS(N)(=O)=O)[C@@H](O)C2)cc1C(O)c1cccc(Cl)c1` (stereo not given in full), the IC50 in assay [1] was greater than 1000 nM; in assay [2] it was 64 nM; in assay [3], 0.3 nM; in assay [4] it was 6 nM; in assay [5], 8 nM; in assay [6], 21 nM.

For `NS(=O)(=O)OC[C@H]1C[C@@H](Nc2ncncc2C(=O)c2cc(C(O)c3cccc(Cl)c3)cs2)C[C@@H]1O` (stereo in doubt; 30), the half-maximal inhibitory concentration (IC50) in assay [1] was greater than 1000 nM; in assay [2], 114 nM; in assay [3] it was 1 nM; in assay [4], 660 nM; in assay [5] it was 1210 nM; in assay [6], greater than 10000 nM.

Regarding `NS(=O)(=O)OC[C@H]1C[C@@H](Nc2ncncc2C(=O)c2cc(C3OCCc4ccc(Cl)cc43)c(Cl)s2)C[C@@H]1O` (stereo not given in full), the half-maximal inhibitory concentration (IC50) in assay [1] is greater than 1000 nM; in assay [2], greater than 1000 nM; in assay [3] it was 1 nM; in assay [4], 8 nM; in assay [5], 10 nM; in assay [6] it was 14 nM.

As to `NC(c1cccc(Cl)c1)c1csc(C(=O)c2cncnc2N[C@@H]2C[C@H](COS(N)(=O)=O)[C@@H](O)C2)c1` (stereo in doubt; 33), the IC50 in assay [2] was greater than 1000 nM; in assay [3], 0.7 nM; in assay [4] it was 50 nM; in assay [5] it was 83 nM; in assay [6], 499 nM.

On to `Cc1sc(C(=O)c2cncnc2N[C@@H]2C[C@H](COS(N)(=O)=O)[C@@H](O)C2)cc1C1OCCc2ccc(Cl)nc21` (stereo not given in full), for which the half-maximal inhibitory concentration (IC50) in assay [1] is greater than 1000 nM; in assay [2] it was 203 nM; in assay [3] it was 0.1 nM; in assay [4], 20 nM; in assay [5] it was 18 nM; in assay [6], 89 nM.

For `Cc1sc(C(=O)c2cncnc2N[C@@H]2C[C@H](COS(N)(=O)=O)[C@@H](O)C2)cc1C1OCCc2cccnc21` (stereo not given in full), the IC50 in assay [1] is greater than 1000 nM; in assay [2] it was 507 nM; in assay [3], 0.2 nM; in assay [5], 19 nM; in assay [6], 64 nM.

On to `CC(O)(c1csc(C(=O)c2cncnc2N[C@@H]2C[C@H](COS(N)(=O)=O)[C@@H](O)[C@H]2O)c1)c1cccc(Br)n1` (stereo not given in full), for which the concentration for half-maximal inhibition (IC50) in assay [1] was 616 nM; in assay [2] it was 31 nM; in assay [3] it was 0.1 nM; in assay [4], 47 nM; in assay [5], 251 nM; in assay [6] it was 361 nM.

With `NC(c1cccc(Cl)c1)c1cc(C(=O)c2cncnc2N[C@@H]2C[C@H](COS(N)(=O)=O)[C@@H](O)C2)sc1Cl` (stereo not given in full), the half-inhibitory concentration (IC50) in assay [1] is greater than 1000 nM; in assay [2], 861 nM; in assay [3], 0.4 nM; in assay [4], 10 nM; in assay [5], 17 nM; in assay [6] it was 39 nM.

Consider `NS(=O)(=O)OC[C@H]1C[C@@H](Nc2ncncc2C(=O)c2cc(C3OCCc4ccc(Cl)cc43)cs2)C[C@@H]1O` (stereo not given in full), for which the IC50 was greater than 1000 nM in assay [1]; 450 nM in assay [2]; 0.5 nM in assay [3]; 8 nM in assay [4]; 7 nM in assay [5]; 22 nM in assay [6].

Regarding `NS(=O)(=O)OC[C@H]1C[C@@H](Nc2ncncc2C(=O)c2cc(C3NCCc4ccc(Cl)cc43)cs2)C[C@@H]1O` (stereo not given in full), the IC50 in assay [1] was greater than 1000 nM; in assay [2], greater than 1000 nM; in assay [3], 0.8 nM; in assay [4] it was 27 nM; in assay [5], 167 nM; in assay [6], 142 nM.

For `NS(=O)(=O)OC[C@H]1C[C@@H](Nc2ncncc2C(=O)c2cc(C(O)c3cccc(Cl)c3)c(Cl)s2)C[C@@H]1O` (stereo not given in full), the IC50 in assay [1] is greater than 1000 nM; in assay [2], 341 nM; in assay [3], 0.3 nM; in assay [4], 9 nM; in assay [5], 17 nM; in assay [6] it was 70 nM.

Consider `Cc1sc(C(=O)c2cncnc2N[C@@H]2C[C@H](COS(N)(=O)=O)[C@@H](O)C2)cc1Cc1cccc(Cl)c1`, for which the half-maximal inhibitory concentration (IC50) in assay [1] is greater than 1000 nM; in assay [2], 32 nM; in assay [3], 1.2 nM; in assay [4], 19 nM; in assay [5], 66 nM; in assay [6] it was 403 nM.

In the case of `Cc1sc(C(=O)c2cncnc2N[C@@H]2C[C@H](COS(N)(=O)=O)[C@@H](O)C2)cc1C1OCCc2ccccc21` (stereo not given in full), the concentration for half-maximal inhibition (IC50) in assay [1] is greater than 1000 nM; in assay [2] it was 102 nM; in assay [3], 0.3 nM; in assay [4] it was 6 nM; in assay [5], 4 nM; in assay [6], 14 nM.

Regarding `NS(=O)(=O)OC[C@H]1C[C@@H](Nc2ncncc2C(=O)c2cc(Cc3cccc(Cl)c3)c(Cl)s2)C[C@@H]1O`, the half-maximal inhibitory concentration (IC50) in assay [1] was greater than 1000 nM; in assay [2], 681 nM; in assay [3] it was 3.6 nM; in assay [4], 108 nM; in assay [5], 184 nM; in assay [6], 1400 nM.

Regarding `CC(N)(c1cccc(Cl)c1)c1csc(C(=O)c2cncnc2N[C@@H]2C[C@H](COS(N)(=O)=O)[C@@H](O)C2)c1` (stereo not given in full), the concentration for half-maximal inhibition (IC50) is greater than 1000 nM in assay [1]; greater than 1000 nM in assay [2]; 0.3 nM in assay [3]; 16 nM in assay [4]; 29 nM in assay [5]; 101 nM in assay [6].

As for `CC(O)(c1cccc(Cl)c1)c1csc(C(=O)c2cncnc2N[C@@H]2C[C@H](COS(N)(=O)=O)[C@@H](O)C2)c1` (stereo not given in full), the IC50 in assay [1] is greater than 1000 nM; in assay [2], 343 nM; in assay [3], 0.2 nM; in assay [4], 12 nM; in assay [5], 19 nM; in assay [6], 233 nM.

Consider `NS(=O)(=O)OC[C@H]1C[C@@H](Nc2ncncc2C(=O)c2cc(C3NCCc4ccccc43)cs2)C[C@@H]1O` (stereo not given in full), for which the IC50 in assay [1] is greater than 1000 nM; in assay [2] it was greater than 1000 nM; in assay [3], 1 nM; in assay [4] it was 78 nM; in assay [5], 365 nM; in assay [6], 503 nM.

For the molecule `NS(=O)(=O)OC[C@H]1C[C@@H](Nc2ncncc2C(=O)c2cc(C(O)c3cccc(Cl)c3)cs2)C[C@@H]1O` (stereo in doubt; 31), the half-inhibitory concentration (IC50) was 216 nM in assay [2]; 0.2 nM in assay [3]; 55 nM in assay [4]; 43 nM in assay [5]; 955 nM in assay [6].

As for `CNC(c1cccc(Cl)c1)c1csc(C(=O)c2cncnc2N[C@@H]2C[C@H](COS(N)(=O)=O)[C@@H](O)C2)c1` (stereo not given in full), the half-inhibitory concentration (IC50) in assay [1] is greater than 1000 nM; in assay [2], 956 nM; in assay [3], 3.7 nM; in assay [4], 436 nM.

With `NS(=O)(=O)OC[C@@H]1C[C@@H](Nc2ncncc2C(=O)c2ccn(Cc3ccccc3)n2)C[C@@H]1O`, the half-inhibitory concentration (IC50) was greater than 1000 nM in assay [1], 806 nM in assay [2], 22 nM in assay [3] and greater than 1000 nM in assay [4].

For the molecule `NS(=O)(=O)OC[C@H]1C[C@@H](Nc2ncncc2C(=O)c2ccn(Cc3ccccc3)n2)[C@@H](O)[C@@H]1O`, the IC50 in assay [1] is greater than 1000 nM; in assay [2] it was 748 nM; in assay [3], 27 nM; in assay [4] it was 1530 nM.

For `CN1CCc2ccc(Cl)cc2C1c1csc(C(=O)c2cncnc2N[C@@H]2C[C@H](COS(N)(=O)=O)[C@@H](O)C2)c1` (stereo not given in full), the half-maximal inhibitory concentration (IC50) in assay [1] was greater than 1000 nM; in assay [2] it was greater than 1000 nM; in assay [3], 2.5 nM; in assay [4], 638 nM.

Regarding `NS(=O)(=O)OC[C@H]1C[C@@H](Nc2ncncc2C(=O)c2ccn(Cc3ccc(Cl)s3)n2)C[C@@H]1O`, the half-maximal inhibitory concentration (IC50) in assay [1] is greater than 1000 nM; in assay [2], 353 nM; in assay [3] it was 2 nM; in assay [4], 228 nM.

As usually defined, the IC50 is the concentration needed to halve the response being measured.
